assay: Inhibition of Escherichia coli […] expressed in Escherichia coli TB1 using sodium pyruvate as substrate assessed as reduction of 2,6-DCPIP preincubated for 3 mins followed by ThDP addition
Method in brief: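 MBP-fused E. coli PDHc-E1 from plasmid pMal-C2X in strain TB1 (LB with 2% glucose, ampicillin, 37 °C to A600 0.6–0.8; 0.5 mM IPTG, 7 h, 25 °C), MBP affinity-purified, Bradford-quantified. Reaction: 50 mM K3PO4 pH 7.2, 2.0 mM pyruvate, 0.8 mM 2,6-DCPIP, enzyme, inhibitor at varied concentrations; 3 min at 37 °C, then ThDP added; DCPIP reduction read at 600 nm.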

Row | IC50 | Compound
1 | 1.89 µM | Cc1ncc(Cn2nnc(C(=O)N/N=C/c3ccc(Br)cc3)c2C)c(N)n1
2 | 110 µM | Cc1ncc(Cn2nnc(C(=O)N/N=C/c3ccccc3)c2C)c(N)n1
3 | 11.6 µM | Cc1ncc(Cn2nnc(C(=O)N/N=C/c3ccccc3O)c2C)c(N)n1
4 | 0.65 µM | Cc1ncc(Cn2nnc(C(=O)N/N=C/c3ccc([N+](=O)[O-])cc3)c2C)c(N)n1
5 | 3.43 µM | Cc1ncc(Cn2nnc(C(=O)N/N=C/c3ccc(O)cc3)c2C)c(N)n1
6 | 1.92 µM | Cc1ncc(Cn2nnc(C(=O)N/N=C/c3ccc(C(F)(F)F)cc3)c2C)c(N)n1
7 | 23.4 µM | Cc1ncc(Cn2nnc(C(=O)N/N=C/c3cccc(O)c3)c2C)c(N)n1
8 | 22.8 µM | Cc1ncc(Cn2nnc(C(=O)N/N=C/c3ccccn3)c2C)c(N)n1
9 | 2.35 µM | Cc1ncc(Cn2nnc(C(=O)N/N=C/c3ccc(Cl)cc3)c2C)c(N)n1
10 | 13.6 µM | Cc1ncc(Cn2nnc(C(=O)N/N=C/c3ccccc3Cl)c2C)c(N)n1
11 | 53.8 µM | Cc1ncc(Cn2nnc(C(=O)N/N=C/c3ccccc3Br)c2C)c(N)n1
12 | 1.71 µM | Cc1ncc(Cn2nnc(C(=O)N/N=C/c3ccc(Cl)c([N+](=O)[O-])c3)c2C)c(N)n1
13 | 50.3 µM | Cc1ccc(/C=N/NC(=O)c2nnn(Cc3cnc(C)nc3N)c2C)cc1
14 | 8 µM | Cc1ncc(Cn2nnc(C(=O)N/N=C/c3ccc(F)cc3)c2C)c(N)n1
15 | 20.9 µM | Cc1cccc(/C=N/NC(=O)c2nnn(Cc3cnc(C)nc3N)c2C)c1
16 | 14.5 µM | Cc1ncc(Cn2nnc(C(=O)N/N=C/c3ccc4c(c3)OCO4)c2C)c(N)n1

— ChEMBL document CHEMBL3102816, “Design, synthesis and molecular modeling of novel N-acylhydrazone derivatives as pyruvate dehydrogenase complex E1 inhibitors” (Bioorg Med Chem, 2014)
